Where only a bound is given, the exact number is not on record here.

Assay [1] has as its target T1, DNA topoisomerase 1 (Homo sapiens) (UniProt P11387).
T1 sequence (whole entry): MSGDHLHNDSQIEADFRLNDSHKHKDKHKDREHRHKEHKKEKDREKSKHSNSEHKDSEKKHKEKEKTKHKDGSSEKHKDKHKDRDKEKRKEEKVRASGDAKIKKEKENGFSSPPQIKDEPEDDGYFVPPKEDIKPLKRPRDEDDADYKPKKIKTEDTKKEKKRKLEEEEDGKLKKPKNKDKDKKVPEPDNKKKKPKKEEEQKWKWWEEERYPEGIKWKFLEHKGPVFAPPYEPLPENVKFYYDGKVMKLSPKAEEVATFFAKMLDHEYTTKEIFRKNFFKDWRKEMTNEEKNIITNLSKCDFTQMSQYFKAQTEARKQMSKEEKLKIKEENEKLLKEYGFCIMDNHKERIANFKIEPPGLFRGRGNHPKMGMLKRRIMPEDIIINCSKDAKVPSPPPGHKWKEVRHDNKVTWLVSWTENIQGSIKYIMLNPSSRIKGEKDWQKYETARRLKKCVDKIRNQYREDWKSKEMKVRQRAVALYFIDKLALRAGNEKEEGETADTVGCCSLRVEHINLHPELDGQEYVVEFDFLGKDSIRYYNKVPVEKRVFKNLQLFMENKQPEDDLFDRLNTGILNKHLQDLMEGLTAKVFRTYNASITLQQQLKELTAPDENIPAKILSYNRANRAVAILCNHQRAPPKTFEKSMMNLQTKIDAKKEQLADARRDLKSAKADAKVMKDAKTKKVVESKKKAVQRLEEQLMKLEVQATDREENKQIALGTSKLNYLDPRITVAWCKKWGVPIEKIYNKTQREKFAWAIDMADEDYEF
Put plainly: Inhibition of recombinant human DNA topoisomerase-1 assessed as relaxation of supercoiled DNA pBR322 at 100 uM after 30 mins by agarose gel electrophoresis relative to control. The essentials: (§1)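 Relaxation assay with 100 ng pBR322 plasmid DNA and 1 unit recombinant human topo I. Buffer was 10 mM Tris–HCl pH 7.9, 150 mM NaCl, 0.1% BSA, 1 mM spermidine and 5% glycerol, incubated 37 °C for 30 min with or without compound. Products were run on a 1% agarose gel in TAE at 15 V for 7 h and stained with ethidium bromide (0.5 µg/mL) for 30 min.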

For assay [2], the target named is T1, DNA topoisomerase 1 (Homo sapiens). Kind of assay: Inhibition of recombinant human DNA topoisomerase-1 assessed as relaxation of supercoiled DNA pBR322 at 20 uM after 30 mins by agarose gel electrophoresis relative to control. The essentials:
as §1

The target in assay [3] is DNA topoisomerase 2-alpha (Homo sapiens) (UniProt P11388). Put plainly: Inhibition of recombinant human DNA topoisomerase-2alpha using supercoiled pBR322 plasmid DNA as substrate at 100 uM after 30 mins by agarose gel electrophoresis relative to control. Summed up: (§2)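 200 ng supercoiled pBR322 with 1 unit human topo II, incubated 30 min at 30 °C with or without compound in 10 mM Tris–HCl pH 7.9, 50 mM NaCl, 5 mM MgCl2, 1 mM EDTA, 1 mM ATP and 15 µg/mL BSA. Reaction was stopped with 7 mM EDTA and run on 1% agarose in TAE at 25 V. Gel was stained with ethidium bromide, visualized under UV, and supercoiled DNA quantitated densitometrically.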

Assay [4] has the same target. Put plainly: Inhibition of recombinant human DNA topoisomerase-2alpha using supercoiled pBR322 plasmid DNA as substrate at 20 uM after 30 mins by agarose gel electrophoresis relative to control. The essentials: as §2
The subject of another assay is DU-145. Put plainly: Cytotoxicity against human DU145 cells measured on day 4 by CCK8 assay. The assay is classed as functional, cell-based. To be noted: DU-145, 96 h. Summed up: (§3)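 Cells seeded at […], grown overnight in medium with 10% FBS at 37 °C under 5% CO2. On day 2 they were serum-starved 4 h, then exposed to graded compound concentrations. On day 4 CCK-8 was added for a further 4 h and absorbance read at 450 nm. IC50 came from a four-parameter logistic fit, mean ± SD of three experiments in triplicate.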
(Formazan colour is commonly taken as a measure of viable cells.)

A further assay has as its system HCT-15. Kind of assay: Cytotoxicity against human HCT15 cells measured on day 4 by CCK8 assay. The assay is classed as functional, cell-based. The note with it: HCT-15, 96 h. The essentials:
as §3

In another assay the test system is T47D. Kind of assay: Cytotoxicity against human T47D cells measured on day 4 by CCK8 assay. The assay is classed as functional, cell-based. To be noted: 96 h. Summed up:
as §3

In the next assay the test system is HeLa. Put plainly: Cytotoxicity against human HeLa cells measured on day 4 by CCK8 assay. In kind it is functional, cell-based. The note with it: 96 h. Summed up:
as §3

Chain of DNA topoisomerase 2-alpha (Homo sapiens) (P11388 whole entry): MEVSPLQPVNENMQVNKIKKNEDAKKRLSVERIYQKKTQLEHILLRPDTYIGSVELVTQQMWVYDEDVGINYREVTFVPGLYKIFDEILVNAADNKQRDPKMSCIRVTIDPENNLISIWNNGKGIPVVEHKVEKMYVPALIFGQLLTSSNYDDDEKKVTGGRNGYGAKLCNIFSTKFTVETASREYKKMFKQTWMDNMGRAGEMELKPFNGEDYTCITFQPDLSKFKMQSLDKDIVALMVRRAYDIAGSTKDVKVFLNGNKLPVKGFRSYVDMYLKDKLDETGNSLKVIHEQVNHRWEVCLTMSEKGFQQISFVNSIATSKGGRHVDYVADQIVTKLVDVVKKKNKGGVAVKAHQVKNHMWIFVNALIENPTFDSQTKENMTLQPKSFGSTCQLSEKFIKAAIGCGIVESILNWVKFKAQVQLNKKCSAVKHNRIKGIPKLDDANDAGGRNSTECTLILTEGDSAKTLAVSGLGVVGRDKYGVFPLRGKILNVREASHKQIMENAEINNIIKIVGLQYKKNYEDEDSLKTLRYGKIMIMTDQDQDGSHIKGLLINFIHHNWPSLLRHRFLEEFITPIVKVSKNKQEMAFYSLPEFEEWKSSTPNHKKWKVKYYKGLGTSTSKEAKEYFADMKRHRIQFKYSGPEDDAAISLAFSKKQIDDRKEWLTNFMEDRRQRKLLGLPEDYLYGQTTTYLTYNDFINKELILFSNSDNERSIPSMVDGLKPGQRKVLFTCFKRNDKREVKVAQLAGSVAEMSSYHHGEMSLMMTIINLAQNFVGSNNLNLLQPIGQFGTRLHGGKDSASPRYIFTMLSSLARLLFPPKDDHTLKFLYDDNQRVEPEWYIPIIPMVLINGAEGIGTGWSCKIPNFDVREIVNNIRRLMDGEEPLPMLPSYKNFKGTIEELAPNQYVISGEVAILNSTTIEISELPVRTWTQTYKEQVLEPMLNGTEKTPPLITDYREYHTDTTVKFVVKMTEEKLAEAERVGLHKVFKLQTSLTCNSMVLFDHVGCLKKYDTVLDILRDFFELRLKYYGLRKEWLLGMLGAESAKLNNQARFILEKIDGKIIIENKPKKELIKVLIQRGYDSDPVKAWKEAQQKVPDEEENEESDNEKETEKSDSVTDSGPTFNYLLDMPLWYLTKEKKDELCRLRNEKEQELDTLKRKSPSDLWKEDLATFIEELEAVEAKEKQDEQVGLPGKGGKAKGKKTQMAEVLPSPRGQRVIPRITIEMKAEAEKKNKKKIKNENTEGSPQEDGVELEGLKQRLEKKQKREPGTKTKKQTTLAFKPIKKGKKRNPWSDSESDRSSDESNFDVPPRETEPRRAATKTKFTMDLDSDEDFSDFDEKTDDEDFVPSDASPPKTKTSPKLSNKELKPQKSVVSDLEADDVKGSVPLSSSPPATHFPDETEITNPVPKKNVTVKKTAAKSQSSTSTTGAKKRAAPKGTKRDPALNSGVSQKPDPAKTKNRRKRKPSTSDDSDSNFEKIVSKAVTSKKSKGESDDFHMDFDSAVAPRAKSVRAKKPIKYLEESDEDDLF

As for `Oc1cccc(-c2cc(-c3ccccn3)cc(-c3ccccc3O)n2)c1`, the inhibition in assay [1] was found to be 35.4%; in assay [2], 0.1%; in assay [3] it was 62.5%; in assay [4], 1.5%. Besides, the half-inhibitory concentration (IC50) in the assay on DU-145 is 17.1 µM; in the assay with HCT-15 it was above 50 µM; in the assay on T47D, 2.56 µM; with HeLa it was 2.02 µM.

As to `Oc1ccc(-c2cc(-c3cccs3)cc(-c3ccc(O)cc3)n2)cc1`, the inhibition turned out to be 86.3% in assay [1], 0.9% in assay [2], 74.6% in assay [3] and 30.3% in assay [4]. Moreover, the IC50 with DU-145 is 2.19 µM; in the assay with HCT-15, above 50 µM; in the assay on T47D, 11.7 µM; in the assay on HeLa, above 50 µM.

Regarding `Oc1ccc(-c2cc(-c3ccco3)cc(-c3ccccc3O)n2)cc1`, the inhibition in assay [1] is 83%; in assay [2], 0%; in assay [3] it was 84.8%; in assay [4], 13.6%. Further, the IC50 in the assay with DU-145, in the assay on HCT-15, in the assay with T47D and with HeLa was above 50 µM throughout.

For the compound `Oc1ccc(-c2cc(-c3cccnc3)cc(-c3ccc(O)cc3)n2)cc1`, the inhibition turned out to be 8.7% in assay [1], 5% in assay [2], 65.8% in assay [3] and 25.7% in assay [4]. In addition, the IC50 in the assay with DU-145 came to 0.24 µM; in the assay with HCT-15 it was 0.84 µM; in the assay on T47D it was 2.03 µM; with HeLa it was 0.6 µM.

Turning to `Oc1cccc(-c2cc(-c3cccs3)cc(-c3ccccc3O)n2)c1`, the inhibition in assay [1] came to 83.2%; in assay [2], 1.5%; in assay [3], 78.1%; in assay [4], 12.1%. Also, the IC50 was 9.3 µM with DU-145, above 50 µM with HCT-15, above 50 µM with T47D and above 50 µM with HeLa.

`Oc1cccc(-c2cc(-c3ccsc3)cc(-c3cccc(O)c3)n2)c1`: the inhibition came to 59.2% in assay [1], 4.5% in assay [2], 88.1% in assay [3] and 23% in assay [4]. Moreover, the IC50 was found to be 1.31 µM in the assay on DU-145, 1.63 µM in the assay with HCT-15, 1.51 µM in the assay on T47D and 16.6 µM in the assay on HeLa.

`Oc1cccc(-c2cc(-c3cccnc3)cc(-c3ccccc3O)n2)c1`: the inhibition in assay [1] was 1.9%; in assay [2], 0%; in assay [3] it was 55.2%; in assay [4] it was 8.1%. Moreover, the IC50 amounted to 5.58 µM in the assay on DU-145, 8.28 µM in the assay with HCT-15, 6.23 µM in the assay on T47D and 7.53 µM in the assay on HeLa.

`Oc1ccc(-c2cc(-c3cccs3)cc(-c3cccc(O)c3)n2)cc1`: the inhibition in assay [1] was 85.7%; in assay [2], 1.1%; in assay [3] it was 88.6%; in assay [4], 21.5%. Also, the IC50 in the assay with DU-145 stood at 1.89 µM; in the assay on HCT-15, 1.77 µM; in the assay with T47D it was 0.78 µM; in the assay on HeLa, 4.14 µM.

In the case of `Oc1ccc(-c2cc(-c3ccco3)cc(-c3ccc(O)cc3)n2)cc1`, the inhibition was determined as 100% in assay [1], 0% in assay [2], 92.3% in assay [3] and 48.4% in assay [4]. Further, the IC50 in the assay with DU-145 was above 50 µM; in the assay with HCT-15 it was 14 µM; with T47D, 21.1 µM; in the assay on HeLa it was above 50 µM.

`Oc1ccccc1-c1cc(-c2ccco2)cc(-c2ccccc2O)n1`: the inhibition in assay [1] was found to be 89.1%; in assay [2], 0.2%; in assay [3] it was 52.2%; in assay [4] it was 13.3%. Moreover, the IC50 in the assay with DU-145, in the assay on HCT-15, with T47D and with HeLa was above 50 µM in each case.

Consider `Oc1cccc(-c2cc(-c3ccco3)cc(-c3ccccc3O)n2)c1`, for which the inhibition came to 90.1% in assay [1], 0% in assay [2], 81.2% in assay [3] and 21.5% in assay [4]. The IC50 with DU-145 is 1.79 µM; in the assay with HCT-15, above 50 µM; in the assay with T47D, 0.82 µM; in the assay on HeLa it was above 50 µM.

For `Oc1ccc(-c2cc(-c3ccsc3)cc(-c3ccc(O)cc3)n2)cc1`, the inhibition in assay [1] came out at 61.7%; in assay [2], 7.5%; in assay [3], 81.2%; in assay [4], 57.9%. Also, the IC50 in the assay with DU-145 was 2.06 µM; in the assay with HCT-15 it was 1.04 µM; with T47D, 1.77 µM; in the assay on HeLa it was 4.37 µM.

For the compound `Oc1ccc(-c2cc(-c3ccoc3)cc(-c3cccc(O)c3)n2)cc1`, the inhibition in assay [1] was 37.4%; in assay [2], 1.3%; in assay [3] it was 95%; in assay [4] it was 19.7%. In addition, the IC50 in the assay on DU-145 is 2.7 µM; with HCT-15 it was 0.93 µM; with T47D it was 2.61 µM; with HeLa, 3.31 µM.

Regarding `Oc1cccc(-c2cc(-c3ccco3)cc(-c3cccc(O)c3)n2)c1`, the inhibition in assay [1] is 97.8%; in assay [2], 0%; in assay [3] it was 88.2%; in assay [4], 20.6%. In addition, the IC50 came out at 2.15 µM in the assay with DU-145, 1.89 µM in the assay with HCT-15, 3.52 µM in the assay with T47D and 5.99 µM in the assay on HeLa.

As to `Oc1ccc(-c2cc(-c3cccs3)cc(-c3ccccc3O)n2)cc1`, the inhibition in assay [1] is 72.2%; in assay [2], 2%; in assay [3], 76.4%; in assay [4], 30.2%. Further, the half-maximal inhibitory concentration (IC50) in the assay with DU-145, in the assay on HCT-15, with T47D and in the assay on HeLa was above 50 µM in each case.

Consider `Oc1ccc(-c2cc(-c3ccco3)cc(-c3cccc(O)c3)n2)cc1`, for which the inhibition was found to be 100% in assay [1], 1.5% in assay [2], 92.8% in assay [3] and 21.8% in assay [4]. Also, the IC50 worked out at 2.07 µM in the assay on DU-145, 0.84 µM in the assay with HCT-15, 1.28 µM in the assay on T47D and 5.17 µM with HeLa.

As for `Oc1ccc(-c2cc(-c3ccoc3)cc(-c3ccccc3O)n2)cc1`, the inhibition in assay [1] stood at 30.1%; in assay [2], 3.9%; in assay [3] it was 69.3%; in assay [4] it was 12.8%. The IC50 was 28 µM in the assay with DU-145, above 50 µM in the assay with HCT-15, above 50 µM with T47D and above 50 µM with HeLa.

Usually inhibition stands for the relative decrease from the control value, in per cent. For orientation: IC50 means the midpoint of a concentration-inhibition curve. The low end stands for greater potency, the high end for weaker potency.

For the origin of these results see ChEMBL document CHEMBL3585276, “Topoisomerase I and II inhibitory activity, cytotoxicity, and structure-activity relationship study of dihydroxylated 2,6-diphenyl-4-aryl pyridines” (Bioorg Med Chem, 2015).
